These results are taken from ChEMBL document CHEMBL4725418, “Design, Synthesis, and Structure-Activity Relationship Studies of Dual Inhibitors of Soluble Epoxide Hydrolase and 5-Lipoxygenase” (J Med Chem, 2020).

Values after ≈ are worked out from the molar mass of the structure shown. Active and inactive are the calls of the source. The calls are words filed in the database; no cut-off is given here.

Data set [1] in a line: Half life in Swiss CD-1 mouse at 3 mg/kg, po administered as single dose by LC-MS analysis. The note with it: in vivo. Format: ADME, organism-based. An outline of the steps:
(§1)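 Male Swiss CD-1 mice received a single oral dose of 3 mg/kg in 1% methylcellulose/Tween80 (99:1); nine mice treated, three vehicle controls, three mice per time point. Serum analyzed by LC-MS for concentration–time profile.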

The nature of data set [2]: Tmax in Swiss CD-1 mouse at 3 mg/kg, po administered as single dose by LC-MS analysis. The class given is ADME, organism-based. The note with it: in vivo. An outline of the steps: as §1
Data set [3] concerns the target T1, Bifunctional epoxide hydrolase 2 (Homo sapiens, UniProt P34913).
T1 sequence (P34913 whole entry): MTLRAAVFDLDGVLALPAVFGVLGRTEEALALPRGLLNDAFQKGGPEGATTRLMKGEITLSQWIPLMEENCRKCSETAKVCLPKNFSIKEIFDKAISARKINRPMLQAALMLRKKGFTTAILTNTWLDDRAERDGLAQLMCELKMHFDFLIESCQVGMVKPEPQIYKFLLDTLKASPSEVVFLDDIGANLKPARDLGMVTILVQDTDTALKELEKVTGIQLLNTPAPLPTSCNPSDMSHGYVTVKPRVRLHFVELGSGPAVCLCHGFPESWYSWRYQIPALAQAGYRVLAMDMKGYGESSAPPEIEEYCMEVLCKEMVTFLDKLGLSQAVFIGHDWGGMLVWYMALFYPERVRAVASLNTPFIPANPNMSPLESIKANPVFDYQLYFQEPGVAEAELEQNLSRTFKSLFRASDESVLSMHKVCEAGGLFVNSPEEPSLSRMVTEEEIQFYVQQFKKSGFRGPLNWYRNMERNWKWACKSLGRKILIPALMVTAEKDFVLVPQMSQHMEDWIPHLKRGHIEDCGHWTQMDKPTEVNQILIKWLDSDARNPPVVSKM
Nature of the data set: Inhibition of human sEH (1 to 555 residues) expressed in Escherichia coli BL21-(DE3) using PHOME substrate incubated for 30 to 45 mins by fluorescence based assay.

Data set [4] addresses T2, Polyunsaturated fatty acid 5-lipoxygenase (Homo sapiens, UniProt P09917).
T2 sequence (P09917 whole entry): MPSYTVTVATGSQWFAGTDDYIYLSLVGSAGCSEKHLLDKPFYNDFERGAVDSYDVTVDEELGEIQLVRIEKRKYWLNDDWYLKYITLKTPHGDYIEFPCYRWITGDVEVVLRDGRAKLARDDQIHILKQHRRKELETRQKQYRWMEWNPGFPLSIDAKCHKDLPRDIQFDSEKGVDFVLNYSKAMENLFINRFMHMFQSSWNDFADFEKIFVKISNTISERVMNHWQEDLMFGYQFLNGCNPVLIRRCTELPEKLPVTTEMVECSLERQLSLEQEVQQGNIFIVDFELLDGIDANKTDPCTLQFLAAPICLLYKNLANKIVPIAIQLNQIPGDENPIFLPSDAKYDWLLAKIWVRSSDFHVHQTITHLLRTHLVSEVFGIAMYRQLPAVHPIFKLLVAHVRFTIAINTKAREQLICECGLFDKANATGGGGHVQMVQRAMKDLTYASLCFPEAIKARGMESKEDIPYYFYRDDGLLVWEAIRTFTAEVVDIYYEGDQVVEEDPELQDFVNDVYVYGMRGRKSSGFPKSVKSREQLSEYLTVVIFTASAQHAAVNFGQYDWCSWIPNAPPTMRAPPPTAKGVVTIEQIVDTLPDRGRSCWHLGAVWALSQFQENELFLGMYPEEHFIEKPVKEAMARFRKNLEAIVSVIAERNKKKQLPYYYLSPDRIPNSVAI
The experiment in a line: Inhibition of 5-LOX (unknown origin) expressed in Escherichia coli BL21-(DE3) pre-incubated for 15 mins before AA substrate addition and measured after 10 mins by HPLC/UV assay. An outline of the steps: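 Recombinant 5-LOX activity measured with arachidonic acid as substrate; product formation monitored by HPLC. IC50 from at least three independent determinations (n ≥ 3), reported with 95% confidence interval.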

Data set [5] is described as follows: Solubility in pH 7.4 DPBS buffer. The class given is physicochemical.
Data set [6] deals with T3, Polyunsaturated fatty acid lipoxygenase ALOX12 (Homo sapiens) (UniProt P18054).
T3 sequence (whole entry): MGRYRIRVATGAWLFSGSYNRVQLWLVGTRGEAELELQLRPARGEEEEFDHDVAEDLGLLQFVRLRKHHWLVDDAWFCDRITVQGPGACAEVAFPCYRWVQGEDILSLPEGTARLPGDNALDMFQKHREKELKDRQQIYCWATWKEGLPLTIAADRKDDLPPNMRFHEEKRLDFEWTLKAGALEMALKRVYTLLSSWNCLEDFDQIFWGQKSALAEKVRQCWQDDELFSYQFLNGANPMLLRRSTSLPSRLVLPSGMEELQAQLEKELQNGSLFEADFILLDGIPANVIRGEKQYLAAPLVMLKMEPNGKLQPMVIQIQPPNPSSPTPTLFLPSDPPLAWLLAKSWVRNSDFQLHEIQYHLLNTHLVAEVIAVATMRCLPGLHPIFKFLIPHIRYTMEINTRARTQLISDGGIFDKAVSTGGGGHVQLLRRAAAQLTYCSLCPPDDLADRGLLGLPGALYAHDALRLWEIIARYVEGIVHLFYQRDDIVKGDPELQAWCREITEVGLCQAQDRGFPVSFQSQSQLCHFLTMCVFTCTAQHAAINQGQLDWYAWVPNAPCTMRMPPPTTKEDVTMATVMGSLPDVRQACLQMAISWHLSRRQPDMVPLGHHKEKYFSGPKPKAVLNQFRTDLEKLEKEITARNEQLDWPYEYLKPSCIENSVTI
The experiment in a line: Activation of 12-LOX in human PMNL pre-incubated for 15 mins before addition of AA and A23187 and measured after 10 mins by HPLC/UV assay. The note with it: filed as activator, time 25.0 min.

Data set [7] in a line: T>IC50 in Swiss CD-1 mouse at 3 mg/kg, po administered as single dose by LC-MS analysis. The class given is ADME, organism-based. The note with it: in vivo. The method in brief:
as §1

Data set [8] relates to Mus musculus. The experiment in a line: Anti-fibrotic activity in C57BL/6 mouse model of unilateral ureter obstruction-induced kidney inflammation and fibrosis assessed as inhibition of tubulo-interstitial fibrosis by measuring reduced blue staining of collagen fibers in AZAN-stained sections at 3 mg/kg, ip dosed daily for 7 days by AZAN trichrome staining method. The class given is functional, organism-based. The note with it: time 7.0 day. An outline of the steps: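 Mice with unilateral ureter obstruction to induce kidney inflammation and fibrosis, given compound or vehicle intraperitoneally. Ligated (UUO) and contralateral kidneys taken at day 7. Fibrosis read by AZAN and Sirius Red staining, with Sirius Red imaged under bright and polarized light. Macrophages detected by F4/80 staining, quantified as positive area. Col1a1, FN1, TNFα and Ccl2 mRNA measured in whole-kidney homogenates by real-time qRT-PCR normalized to GAPDH.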

As a reminder, the half-life is how long it takes for the measured level to halve. A high value points to slow decline. One may read the Tmax as the time from dosing to the highest level. By IC50 is commonly meant the midpoint of a concentration-inhibition curve. A higher IC50 goes with a need for much substance. Broadly, the solubility is the dissolved amount per volume that the medium holds. `C[C@H](C#Cc1cccc(C(=O)NCCC(c2ccc(F)cc2)c2ccc(F)cc2)c1)N(O)C(N)=O`: the half-life in data set [1] is 1.3 h. In data set [2], the Tmax came out at 1 h. Besides, the IC50 was determined as 1.2 nM in data set [3] and 110 nM in data set [4]. In data set [5], this compound gave a solubility of 3 µM (≈ 1.43 µg/mL). Moreover, the result in data set [6] and in data set [8] was Active. Further, the “T>IC50” value in data set [7] is 3 h.
